# In ChEMBL document CHEMBL1125294, “Chromophore-modified antineoplastic imidazoacridinones. Synthesis and activity against murine leukemias” (J Med Chem, 1992):
# Several values for one entry are separate records, joined by “and”; a condition that tells them apart may be missing. Equal values may be shown once.
# Assays:
# [1] = test system: L1210; assay: In vitro inhibitory activity against murine L1210 leukemia; type: functional, cell-based; conditions: Mus musculus
# Outline: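 Mouse L1210 leukemia cells were grown in RPMI 1640 with 5% fetal calf serum, penicillin and streptomycin, at 37 °C in 5% CO2. Cells were seeded at 5×10^4 cells/mL and exposed to four concentrations of compound dissolved in 50% ethanol.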
# [2] = test system: Mus musculus; assay: Antineoplastic activity was evaluated in vivo against murine leukemia P388 (i.p./i.p.; days 1-5) and optimum dose was reported; type: functional
# Outline: (§1)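 BDF1 mice given 10^6 P388 lymphocytic leukemia cells ip on day 0, then treated ip on days 1-5 following NCI protocols. Full dose-response runs spanned ineffective to clearly toxic doses. Mean survival time was taken per group of eight mice and expressed as % T/C. The optimal dose is the one giving the highest T/C.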
# [3] = test system: Mus musculus; assay: Antineoplastic activity was evaluated in vivo against murine leukemia P388 (i.p./i.p.; days 1-5) and optimum dose was reported;120; type: functional; outline: as §1
# [4] = Toxicity in CDF1 male mice following a single intraperitoneal administration; type: organism-based; conditions: CDF1, mouse, in vivo, ip
# Outline: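 Acute toxicity after one ip dose in male CDF1 mice. The read-out is the LD50, given as preliminary estimates that are either a dose range or a bound in mg/kg.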
# [5] = test system: Mus musculus; assay: In vivo % T/C activity was measured against P388 leukemia;250; type: functional; outline: as §1
# [6] = test system: Mus musculus; assay: In vivo % T/C activity was measured against P388 leukemia; 210; type: functional; outline: as §1
# [7] = test system: Mus musculus; assay: In vivo % T/C activity was measured against P388 leukemia; 290; type: functional; outline: as §1
# [8] = test system: Mus musculus; assay: In vivo % T/C activity was measured against P388 leukemia; 155; type: functional; outline: as §1
# [9] = test system: Mus musculus; assay: In vivo % T/C activity was measured against P388 leukemia; type: functional; outline: as §1
IC50 [1],Compound,Optimal dose [2],further results
1.1 µg/mL and 2.5 µM,CCN(CC)CCCNc1ccc2ncn3c4ccc(OC)cc4c(=O)c1c23,150 mg kg-1 injection-1,
1.4 µg/mL and 3.2 µM,COc1ccc2c(c1)c(=O)c1c(NCCCN(C)C)ccc3nc(C)n2c31,150 mg kg-1 injection-1,
0.02 µg/mL and 48 nM,CN(C)CCNc1ccc2ncn3c4ccc(O)cc4c(=O)c1c23,12.5 mg kg-1 injection-1,T/C [6]: 210%
3.5 µg/mL and 8.2 µM,COc1ccc2c(c1)c(=O)c1c(NCCCN(C)C)ccc3ncn2c31,150 mg kg-1 injection-1,
0.014 µg/mL and 34 nM,CN(C)CCCNc1ccc2ncn3c4ccc(O)cc4c(=O)c1c23,5 mg kg-1 injection-1,

# The remaining lines, values behind:
Compound,IC50 [1],Optimal dose [2],further results
CCN(CC)CCCNc1ccc2ncn3c4ccc(O)cc4c(=O)c1c23,0.08 µg/mL and 180 nM,25 mg kg-1 injection-1,
CCN(CC)CCNc1ccc2nc(C)n3c4ccc(OC)cc4c(=O)c1c23,0.7 µg/mL and 1.55 µM,,Optimal dose [3]: 150 mg kg-1 injection-1
Cc1nc2ccc(NCCN(C)C)c3c(=O)c4cc(O)ccc4n1c23,0.06 µg/mL and 135 nM,12.5 mg kg-1 injection-1,LD50 [4]: 250 mg/kg; T/C [5]: 200%
CCN(CC)CCNc1ccc2ncn3c4ccc(OC)cc4c(=O)c1c23,0.78 µg/mL and 1.8 µM,100 mg kg-1 injection-1,LD50 [4]: 500 mg/kg
Cc1nc2ccc(NCCCN(C)C)c3c(=O)c4cc(O)ccc4n1c23,0.1 µg/mL and 230 nM,100 mg kg-1 injection-1,
CCN(CC)CCNc1ccc2nc(C)n3c4ccc(O)cc4c(=O)c1c23,0.11 µg/mL and 250 nM,75 mg kg-1 injection-1,T/C [7]: 280%; LD50 [4]: 500 mg/kg
CCN(CC)CCCNc1ccc2nc(C)n3c4ccc(OC)cc4c(=O)c1c23,0.7 µg/mL and 1.4 µM,150 mg kg-1 injection-1,
COc1ccc2c(c1)c(=O)c1c(NCCN(C)C)ccc3ncn2c31,0.65 µg/mL and 1.65 µM,100 mg kg-1 injection-1,
CCN(CC)CCCNc1ccc2nc(C)n3c4ccc(O)cc4c(=O)c1c23,0.4 µg/mL and 890 nM,25 mg kg-1 injection-1,T/C [8]: 150%
COc1ccc2c(c1)c(=O)c1c(NCCN(C)C)ccc3nc(C)n2c31,0.34 µg/mL and 770 nM,150 mg kg-1 injection-1,
O=C1c2ccccc2C(=O)c2c(NCCNCCO)ccc(NCCNCCO)c21 [AMETANTRONE],1.77 µg/mL and 3.65 µM,12.5 mg kg-1 injection-1,T/C [9]: 300%
CCN(CC)CCNc1ccc2ncn3c4ccc(O)cc4c(=O)c1c23 [C-1311],0.013 µg/mL and 31 nM,5 mg kg-1 injection-1,LD50 [4]: > 200 mg/kg
